What is called inhibition is the relative decrease from the control value, in per cent. What is called IC50 is the concentration at which inhibition is half-maximal. As usually defined, the ΔTm is the shift of the melting midpoint relative to a reference. One may read the Kd as a measure of binding affinity in units of concentration.

Molecules are shown by their SMILES. Active and inactive are the calls of the source. The rule behind the calls is not given here.

The source of these data is ChEMBL document CHEMBL4725346, “Syntheses and Evaluation of New Bisacridine Derivatives for Dual Binding of G-Quadruplex and i-Motif in Regulating Oncogene c-myc Expression” (J Med Chem, 2020).

In one experiment the test system is Raji. The experiment is described as follows: Antiproliferative activity against human Raji cells after 48 hrs by MTT assay. Format: functional, cell-based. In general terms: Tetrazolium dyes change colour on reduction, which living cells bring about.
Experiment [1] is described as follows: Stabilization of c-myc promoter i-motif DNA Py33 (unknown origin) assessed as effect on melting temperature at 5 uM by CD spectroscopy. The method, boiled down:
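CD melting: Py33 at 1 µM in 1× BPES pH 6.4, with or without ligand. Annealed at 95 °C for 5 min, slowly cooled, then heated at 1 °C/min while monitoring 260 nm. Tm obtained by curve fitting.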

Experiment [2] has as its system CA46. Kind of experiment: Antiproliferative activity against human CA46 cells after 48 hrs by MTT assay. Format: functional, cell-based.
The subject of experiment [3] is SiHa. The experiment is described as follows: Inhibition of cell invasion in human SiHa cells at 0.5 uM by transwell assay relative to control. Format: functional. The method, boiled down:
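Transwell assay: SiHa cells incubated 24 h with 0.5 µM compound. Cell […] through the transwell was compared with an untreated control.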

Experiment [4] has as its system SiHa. Kind of experiment: Induction of cell cycle arrest in human SiHa cells assessed as accumulation of cells at G0/G1 phase at 0.30 uM after 24 hrs by propidium iodide staining based flow cytometry (reference value: 42.28%). Format: functional. The conditions noted are these: dose 0.3 µM. A general note: A flow cytometer gives signals particle by particle.
Experiment [5] can be described thus: Stabilization of c-myc promoter i-motif DNA Py33 (unknown origin) by 1H NMR spectra analysis. The method, boiled down:
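1D ¹H NMR titration with water suppression at 25 °C on a 600 MHz spectrometer. DNA at 0.5 mM in 10% D₂O/90% H₂O: Pu27 in 10 mM Tris-HCl pH 7.4, Py33 in 1× BPES pH 6.4. Annealed at 95 °C for 5 min before titration; ligand stock in d₆-DMSO.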

Experiment [6] deals with Quadruplex DNA. Kind of experiment: Binding affinity to c-myc promoter G-quadruplex/i-motif in human SiHa cells assessed as reduction in c-myc expression at 5 uM incubated for 24 hrs by Western blot analysis. Format: cell-based. Also noted: scale not given: the % may be the effect or the level left. A general note: Immunoblotting shows a protein as a band on a membrane.

The subject of a further experiment is HCT-116. Kind of experiment: Antiproliferative activity against human HCT-116 cells after 48 hrs by MTT assay. The note with it: HCT-116, 48 h. Format: functional, cell-based. The method, boiled down: (§1)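 Cells seeded at 5.0×10^3 per well, pre-incubated 12 h at 37 °C, 5% CO2, then exposed to compounds for 48 h; DMSO-only control. MTT (2.5 mg/mL) added for 4 h, formazan dissolved in DMSO, absorbance at 570 nm. Each dose tested in triplicate; IC50 from percentage survival relative to negative control.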

Experiment [7] concerns CA46. Kind of experiment: Induction of apoptosis in human CA46 cells at 0.6 to 2.4 uM after 24 hrs by propidium iodide staining based flow cytometry. Format: functional, cell-based. The note with it: dose microM 0.6-2.4, time 24.0 hrs.
Experiment [8] has as its system Quadruplex DNA. The experiment is described as follows: Binding affinity to c-myc wild-type promoter G-quadruplex/i-motif (unknown origin) expressed in human SiHa cells assessed as reduction in c-myc transcription by measuring decrease in ratio of renilla/firefly luciferase activity at 1/3 IC50 after 48 hrs by dual-luciferase reporter assay. Format: cell-based. Summed up:
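SiHa cells transfected with 200 ng psiCHECK2 plasmid carrying wild-type, mutant or deleted c-myc promoter. Compounds added 8 h after transfection, then incubated 48 h at 37 °C. Cells washed with ice-cold PBS; Renilla/firefly activity ratio read by dual-luciferase assay.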

Experiment [9] deals with Quadruplex DNA. Kind of experiment: Stabilization of 5'-FAM/3'-TAMRA labeled c-myc promoter G-quadruplex DNA FPu22T (unknown origin) assessed as change in melting temperature at 1 uM by FRET assay (reference value: 66.5 degreeC). Format: nucleic-acid assay. The method, boiled down: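 FRET melting of dual FAM/TAMRA-labelled FPu22T annealed in 10 mM Tris-HCl pH 7.4 with KCl. Final 0.2 µM DNA with or without ligand. Excitation 470 nm, emission 530 nm, read every 1 °C over 37–99 °C on a real-time PCR cycler. ΔTm = Tm(DNA+ligand) − Tm(DNA).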

The test system of experiment [10] is Quadruplex DNA. Kind of experiment: Binding affinity to c-myc promoter G-quadruplex/i-motif in human Raji cells assessed as reduction in c-myc mRNA transcription incubated for 24 hrs. Format: cell-based. The conditions noted are these: dose microM 0.16-2.5, time 24.0 hrs.
Experiment [11] relates to SiHa. The experiment is described as follows: Induction of apoptosis in human SiHa cells assessed as decrease in caspase-7 level incubated for 24 hrs by Western blot analysis. Format: functional, cell-based. The note with it: dose microM 0.6-2.4, time 24.0 hrs.
The subject of the next experiment is U2OS. The experiment is described as follows: Antiproliferative activity against human U2OS cells after 48 hrs by MTT assay. Format: functional, cell-based. Summed up: as §1
Experiment [12] has as its system SiHa. The experiment is described as follows: Induction of cell cycle arrest in human SiHa cells assessed as accumulation of cells at S phase at 0.30 uM after 24 hrs by propidium iodide staining based flow cytometry (reference value: 17.74%). Format: functional. The note with it: dose 0.3 µM.
Another experiment deals with dsDNA. Kind of experiment: Binding affinity to 5'-biotin labeled duplex DNA (unknown origin) by surface plasmon resonance method. Format: nucleic-acid assay. The method, boiled down: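 SPR: 5'-biotin DNA diluted to 1 μM and captured (1000 RU) on a sensor chip, with a blank cell as reference. Running buffers: Py33 in 20 mM MES pH 5.8, 100 mM KCl, 0.05% Tween-20; Pu27 and duplex in 50 mM Tris-HCl pH 7.4, 100 mM KCl. Six ligand concentrations serially diluted from DMSO stock. Association 260 s, dissociation 300 s at 25 °C; NaOH regeneration; blank sensorgrams subtracted.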

In experiment [13] the target is Quadruplex DNA. The experiment is described as follows: Binding affinity to c-myc promoter G-quadruplex DNA Pu27 (unknown origin) at 50 uM by isothermal titration calorimetry. Format: nucleic-acid assay. Summed up: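 ITC at 20 °C on degassed solutions. Cell held preformed DNA ([…]). Syringe held ligand in the same buffer (50 μM for Pu27, 20 μM for Py33). 28 injections of 10 μL at 4 min intervals. Heats of dilution from ligand-into-buffer runs subtracted before model fitting.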

In experiment [14] the test system is SiHa. The experiment is described as follows: Induction of cell cycle arrest in human SiHa cells assessed as accumulation of cells at S phase at 0.15 uM after 24 hrs by propidium iodide staining based flow cytometry (reference value: 17.74%). Format: functional.
Experiment [15] relates to SiHa. The experiment is described as follows: Induction of cell cycle arrest in human SiHa cells assessed as accumulation of cells at S phase at 0.60 uM after 24 hrs by propidium iodide staining based flow cytometry (reference value: 17.74%). Format: functional. The conditions noted are these: dose 0.6 µM.
Experiment [16] has as its system Quadruplex DNA. The experiment is described as follows: Binding affinity to c-myc promoter G-quadruplex/i-motif in human SiHa cells assessed as reduction in c-myc mRNA level at 5 uM incubated for 24 hrs by qRT-PCR analysis. Format: cell-based. Also noted: scale not given: the % may be the effect or the level left.
Experiment [17] deals with SiHa. Kind of experiment: Induction of apoptosis in human SiHa cells assessed as late apoptotic cells at 0.6 uM after 24 hrs by annexin V/FITC-propidium iodide staining-based flow cytometric method ( Rvb = 0.4%). Format: functional.
For experiment [18], the system named is Quadruplex DNA. Kind of experiment: Binding affinity to 5'-biotin labeled c-myc promoter G-quadruplex DNA Pu27 (unknown origin) by UV titration method. Format: nucleic-acid assay.
In experiment [19] the test system is SiHa. Kind of experiment: Effect on stability of c-myc RNA in human SiHa cells at 2.5 uM in presence of actinomycin D by RT-PCR method. Format: functional, cell-based. The method, boiled down: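 SiHa cells seeded at 2×10^5 per well, grown 24 h, then treated with 5 µg/mL actinomycin D plus 2.5 µM compound. Total RNA extracted at the indicated time points for RT-PCR.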

Experiment [20] has as its system Quadruplex DNA. The experiment is described as follows: Binding affinity to c-myc promoter G-quadruplex/i-motif in human CA46 cells assessed as reduction in c-myc mRNA transcription at 0.16 to 2.5 uM incubated for 24 hrs. The conditions noted are these: dose microM 0.16-2.5, time 24.0 hrs. Format: cell-based.

Take `Cc1ccc2nc3ccc(C)cc3c(NCCCNCCNCCCNc3c4cc(C)ccc4nc4ccc(C)cc34)c2c1`: the outcome (in the experiment on Raji; in [1]; in experiment [5]; in the experiment with Quadruplex DNA [8]; in the experiment on Quadruplex DNA [18]) was Active. In addition, the outcome in the experiment on CA46 [2], with CA46 [7], with SiHa [19] and with Quadruplex DNA [20] was inactive. The inhibition at 0.5 µM with SiHa [3] came to 85%. The Activity in the experiment with SiHa [4] was 30.44%; with Quadruplex DNA [6], < 92.2%; in the experiment on Quadruplex DNA [10], “Dose-dependent effect”; with SiHa [11], “Dose-dependent effect”; in the experiment with SiHa [12], 15.22%; with SiHa [14], 16.96%. The Activity in the experiment on SiHa [15] was 13.58%; in the experiment with Quadruplex DNA [16], < 92.7%; in the experiment with SiHa [17], 3.8%. The IC50 in the experiment on HCT-116 was found to be 150 nM; in the experiment with U2OS, 310 nM. Further, the ΔTm with Quadruplex DNA [9] is 9.9 °C. Besides, the Kd at dsDNA is 18500 nM; on Quadruplex DNA [13], 810 nM.
